Results reported in ChEMBL document CHEMBL1132488, “On the bioactive conformation of NAN-190 (1) and MP3022 (2), 5-HT(1A) receptor antagonists” (J Med Chem, 1999).
pKi: −log10 of the molar value. Each block holds one molecule with its values, some of them ahead of it.

Legend:
Rattus norvegicus [1] = organism: Rattus norvegicus; experiment: Induction of behavioral syndrome(FBP: flat body posture) by the compound in reserpine pretreated rats at a dose of 32; FBP mean score; assay type: functional
How it was run: (§1)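 Male Wistar rats (260–300 g) were given reserpine 1 mg/kg sc in saline 18 h before testing. Test compound was then given alone ip as a 1% Tween 80 suspension (2 mL/kg). FBP and FT were each scored 0–3 and summed (maximum 15). n=6 per group; mean ± SEM; Newman–Keuls test.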

Rattus norvegicus [2] = organism: Rattus norvegicus; experiment: Dose Inducing behavioral syndrome(FT: forepaw treading) by the compound in reserpine pretreated rats; assay type: functional
How it was run: (§2)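 Male Wistar rats (260–300 g), groups of 6, given reserpine 1 mg/kg sc 18 h before test. Compounds given ip as 1% Tween 80 suspension. FBP and FT rated 0–3 in 45-s sessions every 3 min, starting 3 min after dosing. Score summed over 5 periods (max 15 per symptom). Mean ± SEM; Newman–Keuls test.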

Rattus norvegicus [3] = organism: Rattus norvegicus; experiment: Induction of behavioral syndrome(FT: forepaw treading) by the compound in reserpine pretreated rats at a dose of 32; FT mean score; assay type: functional; how it was run: as §1
Rattus norvegicus [4] = organism: Rattus norvegicus; experiment: Induction of behavioral syndrome(FT: forepaw treading) by the compound in reserpine pretreated rats at a dose of 16; FT mean score; assay type: functional; how it was run: as §1
Rattus norvegicus [5] = organism: Rattus norvegicus; experiment: Effect on 8-OH-DAPT- induced behavioral syndrome(FT: forepaw treading) by the compound in reserpine pretreated rats at a dose of 8; FT mean score; assay type: functional
How it was run: (§3)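 Reserpinized male Wistar rats (reserpine 1 mg/kg sc, 18 h before), groups of 6. Compound given ip in 1% Tween 80 60 min before 8-OH-DPAT 5 mg/kg sc. FBP/FT rated 0–3 at 3, 6, 9, 12 and 15 min after agonist, summed (max 15). Mean ± SEM; Newman–Keuls test; ED50 with range.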

Rattus norvegicus [6] = experiment: Induction of LLR(lower lip retraction) by the compound in rats at a dose of 2 mg/kg; LLR score; assay type: functional
How it was run: (§4)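 Male Wistar rats, groups of 6, given compound alone ip as 1% Tween 80 suspension. Lower incisor visibility scored 0/0.5/1 at 15, 30 and 45 min after dosing, summed (max 3 per rat). Mean ± SEM versus vehicle, Newman–Keuls test; ED50 with range.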

Rattus norvegicus [7] = experiment: Induction of LLR(lower lip retraction) by the compound in rats at a dose of 4 mg/kg; LLR score; assay type: functional; how it was run: as §4
Rattus norvegicus [8] = organism: Rattus norvegicus; experiment: Induction of behavioral syndrome(FBP: flat body posture) by the compound in reserpine pretreated rats at a dose of 16; FBP mean score; assay type: functional; how it was run: as §2
Rattus norvegicus [9] = organism: Rattus norvegicus; experiment: Effect on 8-OH-DAPT- induced behavioral syndrome(FBP: flat body posture) by the compound in reserpine pretreated rats at a dose of 16; FBP mean score; assay type: functional; how it was run: as §3
Rattus norvegicus [10] = organism: Rattus norvegicus; experiment: Effect on 8-OH-DAPT- induced behavioral syndrome(FBP: flat body posture) by the compound in reserpine pretreated rats at a dose of 32; FBP mean score; assay type: functional; how it was run: as §3
Rattus norvegicus [11] = experiment: Induction of LLR(lower lip retraction) by the compound in rats at a dose of 8 mg/kg; LLR score; assay type: functional; how it was run: as §4
Rattus norvegicus [12] = organism: Rattus norvegicus; experiment: Effect on 8-OH-DAPT- induced behavioral syndrome(FBP: flat body posture) by the compound in reserpine pretreated rats at a dose of 8; FBP mean score; assay type: functional; how it was run: as §3
Rattus norvegicus [13] = organism: Rattus norvegicus; experiment: Dose Inducing behavioral syndrome(FBP: flat body posture) by the compound in reserpine pretreated rats; assay type: functional; how it was run: as §2
Rattus norvegicus [14] = organism: Rattus norvegicus; experiment: Effect on 8-OH-DAPT- induced behavioral syndrome(FT: forepaw treading) by the compound in reserpine pretreated rats at a dose of 16; FT mean score; assay type: functional; how it was run: as §3
Rattus norvegicus [15] = organism: Rattus norvegicus; experiment: Induction of behavioral syndrome(FT: forepaw treading) by the compound in reserpine pretreated rats at a dose of 8; FT mean score; assay type: functional; how it was run: as §1
Rattus norvegicus [16] = organism: Rattus norvegicus; experiment: Induction of behavioral syndrome(FBP: flat body posture) by the compound in reserpine pretreated rats at a dose of 8; FBP mean score; assay type: functional; how it was run: as §1
[17] = biological target: T1, 5-hydroxytryptamine receptor 1A (Rattus norvegicus, UniProt P19327); experiment: Ability to displace [3H]8-OH-DPAT from 5-hydroxytryptamine 1A receptor
T1 sequence (P19327 whole entry): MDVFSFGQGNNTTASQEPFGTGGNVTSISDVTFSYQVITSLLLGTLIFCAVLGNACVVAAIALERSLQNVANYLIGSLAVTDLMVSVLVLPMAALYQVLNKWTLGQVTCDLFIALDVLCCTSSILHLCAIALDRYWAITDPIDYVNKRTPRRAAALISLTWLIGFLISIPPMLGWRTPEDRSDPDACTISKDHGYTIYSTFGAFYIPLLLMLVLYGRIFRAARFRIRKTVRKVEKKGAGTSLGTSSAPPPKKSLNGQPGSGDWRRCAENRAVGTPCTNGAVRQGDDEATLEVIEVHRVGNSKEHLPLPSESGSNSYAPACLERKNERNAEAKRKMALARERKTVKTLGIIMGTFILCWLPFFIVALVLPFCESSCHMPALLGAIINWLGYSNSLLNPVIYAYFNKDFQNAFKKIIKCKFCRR
How it was run: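 Rat hippocampal membranes, [3H]8-OH-DPAT radioligand. Ki from at least three competition experiments, each with 10–14 drug concentrations run in triplicate. Ki calculated with the Cheng–Prusoff equation.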

Rattus norvegicus [18] = organism: Rattus norvegicus; experiment: Effective dose of the required to induce LLR(lower lip retraction); assay type: functional; how it was run: as §4
Rattus norvegicus [19] = organism: Rattus norvegicus; experiment: Effect on 8-OH-DAPT- induced behavioral syndrome(FT: forepaw treading) by the compound in reserpine pretreated rats at a dose of 32; FT mean score; assay type: functional; how it was run: as §3
Rattus norvegicus [20] = organism: Rattus norvegicus; experiment: Effect on 8-OH-DAPT- induced behavioral syndrome(FBP: flat body posture) by the compound in reserpine pretreated rats at a dose of 16.; assay type: functional; how it was run: as §3
Rattus norvegicus [21] = organism: Rattus norvegicus; experiment: Induction of behavioral syndrome(FT: forepaw treading) by the compound in reserpine pretreated rats at a dose of 8.; assay type: functional; how it was run: as §1
Rattus norvegicus [22] = organism: Rattus norvegicus; experiment: Induction of behavioral syndrome(FT: forepaw treading) by the compound in reserpine pretreated rats at a dose of 16.; assay type: functional; how it was run: as §1
Rattus norvegicus [23] = organism: Rattus norvegicus; experiment: Induction of behavioral syndrome(FBP: flat body posture) by the compound in reserpine pretreated rats at a dose of 4.; assay type: functional; how it was run: as §1
Rattus norvegicus [24] = organism: Rattus norvegicus; experiment: Induction of behavioral syndrome(FBP: flat body posture) by the compound in reserpine pretreated rats at a dose of 16.; assay type: functional; how it was run: as §2
Rattus norvegicus [25] = organism: Rattus norvegicus; experiment: Effect on 8-OH-DAPT- induced behavioral syndrome(FBP: flat body posture) by the compound in reserpine pretreated rats at a dose of 4.; assay type: functional; how it was run: as §3
Rattus norvegicus [26] = experiment: Induction of LLR(lower lip retraction) by the compound in rats at a dose of 32 mg/kg; assay type: functional; how it was run: as §4
Rattus norvegicus [27] = organism: Rattus norvegicus; experiment: Effect on 8-OH-DAPT- induced behavioral syndrome(FBP: flat body posture) by the compound in reserpine pretreated rats at a dose of 8.; assay type: functional; how it was run: as §3
Rattus norvegicus [28] = experiment: Effect on 8-OH-DPAT-Induced LLR(lower lip retraction) in rats at a dose of 16 mg/kg; assay type: functional
How it was run: (§5)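 Male Wistar rats, groups of 6. Compound given ip in 1% Tween 80 45 min before 8-OH-DPAT 1 mg/kg sc. Lower incisor visibility scored 0/0.5/1 at 15, 30 and 45 min after agonist, summed (max 3). Mean ± SEM; Newman–Keuls test; ED50 with range.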

Rattus norvegicus [29] = organism: Rattus norvegicus; experiment: Effect on 8-OH-DAPT- induced behavioral syndrome(FT: forepaw treading) by the compound in reserpine pretreated rats at a dose of 8.; assay type: functional; how it was run: as §3
Rattus norvegicus [30] = organism: Rattus norvegicus; experiment: Induction of behavioral syndrome(FT: forepaw treading) by the compound in reserpine pretreated rats at a dose of 4.; assay type: functional; how it was run: as §1
Rattus norvegicus [31] = experiment: Induction of LLR(lower lip retraction) by the compound in rats at a dose of 16 mg/kg; assay type: functional; how it was run: as §4
Rattus norvegicus [32] = experiment: Effect on 8-OH-DPAT-Induced LLR(lower lip retraction) in rats at a dose of 8 mg/kg; assay type: functional; how it was run: as §5
Rattus norvegicus [33] = organism: Rattus norvegicus; experiment: Dose Inducing behavioral syndrome(FT: forepaw treading) by the compound in reserpine pretreated rats.; assay type: functional; how it was run: as §2
Rattus norvegicus [34] = organism: Rattus norvegicus; experiment: Dose inhibiting 8-OH-DPAT-induced behavioral syndrome(FBP: flat body posture) by the compound in reserpine pretreated rats.
Rattus norvegicus [35] = organism: Rattus norvegicus; experiment: Effect on 8-OH-DAPT- induced behavioral syndrome(FT: forepaw treading) by the compound in reserpine pretreated rats at a dose of 4.; assay type: functional; how it was run: as §3
Rattus norvegicus [36] = organism: Rattus norvegicus; experiment: Effect on 8-OH-DAPT- induced behavioral syndrome(FT: forepaw treading) by the compound in reserpine pretreated rats at a dose of 16.; assay type: functional; how it was run: as §3
Rattus norvegicus [37] = experiment: Induction of LLR(lower lip retraction) by the compound in rats at a dose of 8 mg/kg; assay type: functional; how it was run: as §4
Rattus norvegicus [38] = experiment: Effect on 8-OH-DPAT-Induced LLR(lower lip retraction) in rats at a dose of 32 mg/kg; assay type: functional; how it was run: as §5
Rattus norvegicus [39] = organism: Rattus norvegicus; experiment: Induction of behavioral syndrome(FBP: flat body posture) by the compound in reserpine pretreated rats at a dose of 8.; assay type: functional; how it was run: as §1
Rattus norvegicus [40] = organism: Rattus norvegicus; experiment: Effective dose of the required to inhibit symptoms produced by 8-OH-DPAT; assay type: functional; how it was run: as §3

- pKi [17]: 7.30
Compound: O=C1[C@H]2CCCC[C@H]2C(=O)N1CCCCN1CCc2ccccc2C1
- FBP mean score (Rattus norvegicus [1]): 3.7
- ED50 (Rattus norvegicus [2]): 17 mg/kg
- FT mean score (Rattus norvegicus [3]): 0.2
- FT mean score (Rattus norvegicus [4]): 0.2
- FT mean score (Rattus norvegicus [5]): 9.8
- LLR score (Rattus norvegicus [6]): 1
- LLR score (Rattus norvegicus [7]): 1.9
- FBP mean score (Rattus norvegicus [8]): 2.3
- FBP mean score (Rattus norvegicus [9]): 13.3
- FBP mean score (Rattus norvegicus [10]): 11.7
- LLR score (Rattus norvegicus [11]): 2.5
- FBP mean score (Rattus norvegicus [12]): 14.6
- ED50 (Rattus norvegicus [13]): > 32 mg/kg
- FT mean score (Rattus norvegicus [14]): 7.7
- FT mean score (Rattus norvegicus [15]): 0.1
- FBP mean score (Rattus norvegicus [16]): 0.1
- ED50 (Rattus norvegicus [18]): 3.9 mg/kg
- FT mean score (Rattus norvegicus [19]): 6

- pKi [17]: 7.14
Compound: COc1ccccc1N1CCN(C2CCC(N3C(=O)[C@H]4CCCC[C@H]4C3=O)CC2)CC1 (stereo partly specified)
- FBP mean score (Rattus norvegicus [20]): 3.2
- FT mean score (Rattus norvegicus [21]): 0.2
- FT mean score (Rattus norvegicus [22]): 0.1
- FBP mean score (Rattus norvegicus [23]): 0.2
- FBP mean score (Rattus norvegicus [24]): 0.1
- FBP mean score (Rattus norvegicus [25]): 11.6
- LLR score (Rattus norvegicus [26]): 0.3
- FBP mean score (Rattus norvegicus [27]): 9.8
- LLR score (Rattus norvegicus [28]): 1.6
- FT mean score (Rattus norvegicus [29]): 5.4
- FT mean score (Rattus norvegicus [30]): 0.2
- LLR score (Rattus norvegicus [31]): 0.3
- LLR score (Rattus norvegicus [32]): 2.3
- ED50 (Rattus norvegicus [33]): 7.3 mg/kg
- ED50 (Rattus norvegicus [34]): 11 mg/kg
- FT mean score (Rattus norvegicus [35]): 9.2
- FT mean score (Rattus norvegicus [36]): 2
- LLR score (Rattus norvegicus [37]): 0.2
- LLR score (Rattus norvegicus [38]): 1.1
- FBP mean score (Rattus norvegicus [39]): 0.1
- ED50 (Rattus norvegicus [40]): 20 mg/kg
